Biological target: T1, C-C chemokine receptor type 3 (Homo sapiens, UniProt P51677)
T1 sequence (P51677 whole entry): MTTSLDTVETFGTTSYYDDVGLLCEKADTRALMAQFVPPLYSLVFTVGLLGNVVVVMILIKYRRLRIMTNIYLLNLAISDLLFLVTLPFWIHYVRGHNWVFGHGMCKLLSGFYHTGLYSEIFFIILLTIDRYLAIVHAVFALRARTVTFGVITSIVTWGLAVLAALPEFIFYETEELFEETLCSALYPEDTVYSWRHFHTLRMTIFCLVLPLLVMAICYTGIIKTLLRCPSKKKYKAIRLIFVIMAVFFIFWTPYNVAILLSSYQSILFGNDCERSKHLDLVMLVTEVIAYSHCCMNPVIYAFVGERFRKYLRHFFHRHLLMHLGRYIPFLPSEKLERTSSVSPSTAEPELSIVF
Assay: Inhibition of [125I]eotaxin-1 binding to human chemokine receptor (hCCR3-C1)
Summary of the method: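 K562 leukemia myelogenic blast cells transfected with human CCR3 (hCCR3-C1). Binding of the radioligand 125I-eotaxin-1 was measured in a scintillation proximity format. Controls: specific binding with no displacer added, and nonspecific binding with unlabeled eotaxin or test compound added. Bound radioactivity was counted by scintillation. Ki was obtained by iterative fitting of the data to a law-of-mass-action model.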

Structure (SMILES): Cc1ccc(CCNCC(c2ccccc2)N2CCN(C)CC2)cc1 (stereo unspecified)
- Ki: 11.6 µM

— ChEMBL document CHEMBL1142703, “Novel ligands for the chemokine receptor-3 (CCR3): a receptor-modeling study based on 5D-QSAR” (J Med Chem, 2005)
